Results taken from ChEMBL document CHEMBL1137183, “4-Aryl-3-(mercapto)quinolin-2-ones: novel maxi-K channel opening relaxants of corporal smooth muscle” (Bioorg Med Chem Lett, 2004).
In brackets after ≈: the same amount, converted by molar mass.

Assays:
[1] = Effect on maxi-K mediated outward current in xenopus laevis oocytes at 5 uM; type: functional, Xenopus sp., Oocyte
In short: (§1)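 Two-electrode voltage clamp of whole-cell outward K+ current in Xenopus laevis oocytes expressing cloned hSlo maxi-K channels. Single drug concentration per line. Current is the iberiotoxin-sensitive fraction, tested in at least five oocytes. Value is the average current as a percentage of drug-free control (100%).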

Oocyte = experiment: Effect on maxi-K mediated outward current in xenopus laevis oocytes at 20 uM; In soluble; type: functional, cell-based; conditions: Xenopus sp.; in short: as §1
[2] = Solubility was determined; type: physicochemical
In short: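 Aqueous solubility measured in HPLC-grade water by a UV absorptivity method, reported in mg/mL.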

[3] = Effect on maxi-K mediated outward current in xenopus laevis oocytes at 20 uM; type: functional, Xenopus sp., Oocyte; in short: as §1
Oryctolagus cuniculus = species on record: Oryctolagus cuniculus; experiment: Percentage inhibition by the compound in isolated rabbit corpus cavernosum at 10 uM; type: functional
In short: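 New Zealand white rabbits (3.4–3.7 kg) euthanized by pentobarbital overdose. Corpus cavernosum strips, 3–5 mm, cut after removal of the tunica and held in modified Krebs-Henseleit bicarbonate buffer at 37 °C. Isometric force recorded. Strips pre-contracted with phenylephrine 3 μM to a steady force, then compound added. Result is % inhibition of force relative to vehicle control; n given per value.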

Row | Structure (SMILES) | hSlo current [1] [%] | hSlo current (Oocyte) | solubility [2] [µg/mL] | hSlo current [3] [%] | Inhibition (Oryctolagus cuniculus) [%]
1 | CC(C)(C)Sc1c(O)nc2ccc(C(F)(F)F)cc2c1-c1cc(Cl)ccc1O | 73 | Insoluble | < 1 |  | 
2 | OCCSc1c(O)nc2ccc(C(F)(F)F)cc2c1-c1cc(Cl)ccc1O |  |  | 4 (≈ 9.62 µM) | 348 | 43
3 | O=c1[nH]c2cc(C(F)(F)F)ccc2n1-c1cc(Cl)ccc1O |  |  |  | 132 | 31
4 | OCC(O)CSc1c(O)nc2ccc(C(F)(F)F)cc2c1-c1cc(Cl)ccc1O (centres undefined) |  |  | 190 (≈ 426 µM) | 246 | 31
5 | Oc1ccc(Cl)cc1-c1c(S)c(O)nc2ccc(C(F)(F)F)cc12 |  |  | 3 (≈ 8.07 µM) | 197 | 
6 | OCCCSc1c(O)nc2ccc(C(F)(F)F)cc2c1-c1cc(Cl)ccc1O |  |  | 3 (≈ 6.98 µM) | 242 | 23
7 | CSc1c(O)nc2ccc(C(F)(F)F)cc2c1-c1cc(Cl)ccc1O |  |  | < 1 | 231 | 22
